Screens from PubChem BioAssay.
Hits are enriched below; roughly 5.8% of the tested compounds scored in any of these assays.
IDH1 R132H inh: blocks human IDH1 R132H reductase activity; diaphorase/resazurin fluorescence, 60 min; 70,000 tested, 0.18% active; O75874; inhibition, % at 10 µM; in the data active = inhibition above about 34%; inconclusive = no clear call, values can overlap the other calls; inactive = below about 11%;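 also: 0% = DMSO and 100% = no enzyme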
Target sequence (O75874 whole entry R132H): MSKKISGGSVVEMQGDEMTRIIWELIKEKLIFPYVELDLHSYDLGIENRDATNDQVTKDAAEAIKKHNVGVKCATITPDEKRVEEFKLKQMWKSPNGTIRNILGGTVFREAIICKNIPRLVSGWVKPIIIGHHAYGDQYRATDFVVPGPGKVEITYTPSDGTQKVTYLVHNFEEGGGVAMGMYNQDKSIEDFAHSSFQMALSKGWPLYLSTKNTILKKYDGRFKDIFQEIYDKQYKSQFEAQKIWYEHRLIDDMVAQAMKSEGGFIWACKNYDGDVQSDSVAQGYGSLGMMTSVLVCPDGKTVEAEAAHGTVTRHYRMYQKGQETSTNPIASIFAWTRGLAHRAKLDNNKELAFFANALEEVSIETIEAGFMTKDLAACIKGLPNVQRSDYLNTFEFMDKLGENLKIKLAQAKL
GASC1 inh: blocks human GASC-1 (KDM4C) demethylase activity | Q9H3R0 | GST-KDM4C 2-372, H3K9me3 peptide, LANCE TR-FRET | inhibition, % at 12.5 µM | 96,000 tested, 0.15% active;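 active = mean replicate inhibition above about 25%, with at least 55% of replicates also reaching it, limit read from the data, passing the limit was not always enough; inconclusive = only one of those two conditions met; inactive = neither condition met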
Target sequence (Q9H3R0 2-372 limits assumed): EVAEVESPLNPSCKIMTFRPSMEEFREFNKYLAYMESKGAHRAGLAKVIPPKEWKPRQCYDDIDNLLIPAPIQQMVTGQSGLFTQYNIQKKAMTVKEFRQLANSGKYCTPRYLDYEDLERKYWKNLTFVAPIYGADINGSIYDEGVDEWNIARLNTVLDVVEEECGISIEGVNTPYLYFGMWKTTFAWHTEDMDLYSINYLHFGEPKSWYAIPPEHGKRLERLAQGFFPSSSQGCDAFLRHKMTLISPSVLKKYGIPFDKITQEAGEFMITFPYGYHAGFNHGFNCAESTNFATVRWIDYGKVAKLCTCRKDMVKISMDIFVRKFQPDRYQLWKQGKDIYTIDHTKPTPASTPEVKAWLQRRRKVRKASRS
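System – N-terminal GST-fused human GASC-1 (KDM4C) fragment, residues 2-372 · Input – enzyme final amount 10 nM · Technique – LANCE TR-FRET, Eu antibody, ULight-streptavidin, EDTA, ex 340 nm, em 618/671 nm · Medium – HEPES buffer, pH 7.5, plus ascorbate · Incubation – enzyme reaction 30 min, then detection 60 min, both room temperature · Reagent – H3K9me3 peptide with Fe(II)/2OG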
Pf Dd2 growth: blocks growth of Plasmodium falciparum Dd2 parasites; P. falciparum Dd2 growth, SYBR Green, 72 h; hits give low values; activity change, % at 10 µM; 94,000 tested, 2.3% active; in the data active = activity change below about -80%; inconclusive = no clear call, values can overlap the other calls
T cruzi growth-1: T. cruzi proliferation inhibition | T. cruzi beta-gal in NIH3T3, GalScreen luminescence, 90 h | inhibition, % at 8.34 µM | 77,000 tested, 5.9% active | AID 624255;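 active = mean inhibition above about 93%, with at least 55% of replicates each passing it, limit read from the data, passing the limit was not always enough; inconclusive = only one of those two conditions holds; inactive = neither condition holds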
T cruzi growth-2: Trypanosoma cruzi proliferation inhibition; shares compounds with T cruzi growth-1; T. cruzi beta-gal in NIH3T3, GalScreen luminescence, 90 h; inhibition, % at 8.35 µM; 5,600 tested, 72% active; AID 651739;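 active = mean replicate inhibition above about 95% and at least 55% of replicates individually reaching it, limit read from the data; inconclusive = only one of the two criteria is met; inactive = neither criterion is met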
T cruzi growth-3: inhibitors of T. cruzi proliferation; shares compounds with T cruzi growth-1; T. cruzi beta-gal in NIH3T3, GalScreen luminescence, 90 h; inhibition, % at 2.09 µM; 5,600 tested, 21% active; AID 651740;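 active = mean inhibition above about 95%, with at least 55% of replicates also reaching it, limit read from the data; inconclusive = meets just one of the two conditions; inactive = meets neither condition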;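 also: plate controls were neutral control median for no effect and positive control median for full effect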
3T3 cytotox: kills mouse NIH/3T3 fibroblasts. shares compounds with T cruzi growth-1. NIH/3T3 viability, CellTiter-Glo ATP luminescence, 90 h. cytotoxicity (signal decrease), % at 8.35 µM. 5,600 tested, 14% active;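 active = mean signal decrease across replicates above about 35% based on untreated-well scatter, with enough replicates individually passing, limit read from the data; inconclusive = no rule stated though some were filed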;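 also: 0% = median of neutral control wells and 100% = median of positive control wells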
NIH3T3 tox 2: cytotoxicity in mouse NIH/3T3 fibroblasts. shares compounds with T cruzi growth-1. NIH/3T3 viability, CellTiter-Glo ATP luminescence, 90 h. inhibition, % at 24.9 µM. 5,600 tested, 56% active;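 active = mean loss of cell viability signal at or above a set limit, and enough replicates individually reaching it; inconclusive = meets only the mean limit or only the replicate share; inactive = meets neither condition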;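 also: 0% = median of neutral control wells and 100% = median of positive control wells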
* = called active by the depositor; u = inconclusive; x = no result given; ! = a repeat was not active.

SMILES	IDH1 R132H inh	GASC1 inh	Pf Dd2 growth	T cruzi growth-1	T cruzi growth-2	T cruzi growth-3	3T3 cytotox	NIH3T3 tox 2
COCC#Cc1ccc([C@@H]2[C@H]3CN(Cc4cncnc4)CCCCN3[C@H]2CO)cc1	x	0.5	-20.8	67.7	x	x	x	x
Cc1cc(C(=O)Nc2cccc3c2O[C@H](CN(C)Cc2ccc(C(=O)Nc4ccccc4N)cc2)[C@H](C)CN([C@H](C)CO)C3=O)n(C)n1	x	1.6	-60.0	103.2*	-48.5	-58.9	-9.5	-13.0
COCC(=O)Nc1ccc2c(c1)[C@H]1C[C@H](CC(=O)NCc3ccccc3OC)O[C@@H](CO)[C@H]1O2	-1.2	1.2	0.2	100.7*	3.1	-0.3	-8.4	-12.0
C[C@H]1CN([C@@H](C)CO)S(=O)(=O)c2ccc(C3=CCCCC3)cc2O[C@@H]1CN(C)C(=O)Cc1ccccc1	0.0	-2.5	-47.2	79.2	x	x	x	x
C/C=C/c1ccc2c(c1)O[C@H](CN(C)C(=O)Nc1cccc(F)c1)[C@@H](C)CN([C@H](C)CO)S2(=O)=O	-1.8	-2.0	-11.4	80.3	x	x	x	x
C[C@H](CO)N1C[C@H](C)[C@@H](CN(C)Cc2ccc(Oc3ccccc3)cc2)Oc2c(NS(=O)(=O)c3ccc(Cl)cc3)cccc2C1=O	x	-1.9	-48.3	102.3*	u	77.1	21.5	100.5*
Cc1ccn2cc(-c3cccc(NS(=O)(=O)c4cc([N+](=O)[O-])ccc4C)c3)nc2c1	-1.0	x	x	x	x	x	x	x
C[C@@H]1CN([C@@H](C)CO)S(=O)(=O)c2ccc(C#CC3CCCCC3)cc2O[C@@H]1CN(C)Cc1cccnc1	x	1.3	-74.2	101.5*!	112.7*	86.6	50.8*	104.7*
COc1ccc(N2C(=O)CC(SCC(=O)Nc3ccc(F)cc3)C2=O)cc1 (stereo not given)	-0.6	x	x	x	x	x	x	x
C[C@@H]1CCCCO[C@H](CN(C)C(=O)Nc2ccc(C(F)(F)F)cc2)[C@@H](C)CN([C@H](C)CO)C(=O)c2cc(NC(=O)c3ccncc3)ccc2O1	x	x	-26.4	46.3	x	x	x	x
C[C@H](CO)N1C[C@H](C)[C@@H](CN(C)C(=O)Nc2cccc3ccccc23)OCCCC[C@H](C)Oc2ccc(NS(=O)(=O)c3ccc(F)cc3)cc2C1=O	x	-1.9	-75.2	104.8*	105.9*	u	-20.2	13.6
C[C@@H]1CN([C@@H](C)CO)S(=O)(=O)c2ccc(C#CCN(C)C)cc2O[C@H]1CN(C)C(=O)CC1CC1	-1.3	0.4	-26.1	u	96.6*	85.1	-4.6	9.2
COc1ccc(-c2csc(NC(=O)c3cc(-c4ccc(C)o4)nc4ccccc34)c2C#N)cc1OC	-0.1	x	x	x	x	x	x	x
C[C@H](CO)N1C[C@H](C)[C@@H](CN(C)S(=O)(=O)c2ccc(Cl)cc2)Oc2c(NC(=O)Nc3ccc(C(F)(F)F)cc3)cccc2C1=O	0.9	x	-69.7	u	90.1	111.3*	46.1*	104.9*
Cc1noc(C)c1S(=O)(=O)Nc1ccc2c(c1)C(=O)N([C@@H](C)CO)C[C@@H](C)[C@H](CN(C)Cc1ccc(C(F)(F)F)cc1)OCCCC[C@H](C)O2	12.5	-1.1	-52.6	90.5	x	x	x	x
CCCC#Cc1ccc2c(c1)O[C@@H](CN(C)Cc1ccncc1)[C@H](C)CN([C@H](C)CO)S2(=O)=O	7.0	7.7	-69.8	116.6*	98.4*	101.7*	72.2*	104.9*
CC1(C(=O)c2ccccc2)C2c3c(ccc4ccccc34)OC(=O)C21C(=O)c1ccco1 (stereo not given)	1.8	x	x	x	x	x	x	x
COc1ccc(S(=O)(=O)Nc2ccc3c(c2)C(=O)N([C@H](C)CO)C[C@H](C)[C@@H](CN(C)S(=O)(=O)c2ccc(Cl)cc2)OCCCC[C@@H](C)O3)cc1	0.5	-0.1	-25.2	101.2*	108.1*	27.7	5.5	36.5*
C[C@@H]1CCCCO[C@@H](CN(C)S(=O)(=O)c2cccs2)[C@@H](C)CN([C@@H](C)CO)C(=O)c2cc(NC(=O)Nc3ccccc3)ccc2O1	x	-1.1	x	54.1	x	x	x	x
CS(=O)(=O)N(CC(=O)Nc1ccc(Cl)c(Cl)c1)c1ccc(I)cc1	0.1	x	x	x	x	x	x	x
CCn1c(SCC(=O)c2ccc(F)cc2)nnc1-c1cccnc1	0.7	x	x	x	x	x	x	x
OC[C@@H]1[C@H](c2ccc(-c3ccc(F)cc3)cc2)[C@@H]2CN(Cc3cccnc3)CCCCN12	x	-0.2	-40.2	122.9*	106.3*	66.3	27.7	95.2*
Cc1cccc(-c2ccc([C@@H]3[C@@H](CO)N4CCCCN(C(=O)c5cccnc5)C[C@H]34)cc2)c1	x	0.9	11.1	u	55.9	-11.9	10.6	30.3*
N#Cc1cccc(-c2ccc([C@@H]3[C@@H](CO)N4CCCCN(C(=O)Nc5cccc(F)c5)C[C@H]34)cc2)c1	x	2.1	-26.1	114.9*	105.2*	65.0	27.3	103.8*
COC(=O)C[C@H]1CC[C@H]2[C@H](COc3ccc(NC(=O)Nc4cccc(Cl)c4)cc3C(=O)N2C)O1	x	-1.3	-3.4	100.7*	103.2*	u	u	45.8*
SMILES	IDH1 R132H inh	GASC1 inh	Pf Dd2 growth	T cruzi growth-1	T cruzi growth-2	T cruzi growth-3	3T3 cytotox	NIH3T3 tox 2
C[C@H](CO)N1C[C@H](C)[C@H](CN(C)C(=O)c2ccc3c(c2)OCO3)Oc2cc(-c3ccncc3)ccc2S1(=O)=O	-0.1	-0.3	-38.0	103.8*	81.5	59.1	15.6	27.8*
O=C(CSc1nnc(-c2cccc(Cl)c2)n1-c1ccccc1)Nc1ccc(F)c(F)c1	0.2	x	x	x	x	x	x	x
CC(=O)N(C)C[C@H]1Oc2cc(C#CCN(C)C)ccc2S(=O)(=O)N([C@H](C)CO)C[C@@H]1C	2.1	0.2	21.1	u	u	91.1	-1.4	-9.7
C[C@@H]1CCCCO[C@@H](CN(C)C(=O)Nc2ccc3c(c2)OCO3)[C@H](C)CN([C@@H](C)CO)C(=O)c2cc(NS(=O)(=O)c3ccccc3)ccc2O1	x	0.6	-1.2	50.0	x	x	x	x
C[C@H](CO)N1C[C@H](C)[C@H](CN(C)C(=O)C2CCCCC2)OCCCC[C@H](C)Oc2ccc(NS(=O)(=O)c3ccc(Cl)cc3)cc2C1=O	x	-1.3	3.9	93.6	x	x	x	x
C[C@H]1CN([C@@H](C)CO)S(=O)(=O)c2ccc(C3=CCCCC3)cc2O[C@@H]1CN(C)Cc1cncnc1	1.8	2.5	-22.4	102.4*	101.8*	62.8	55.0*	69.2*
COc1cccc(S(=O)(=O)N(C)C[C@@H]2Oc3cc(C#CCC(C)C)ccc3S(=O)(=O)N([C@@H](C)CO)C[C@H]2C)c1	-3.5	-0.5	u	96.2*	103.1*	108.5*	43.4*	77.7*
CCC(=O)Nc1cccc(NC(=O)COc2c(C)cc(C)cc2Br)c1	-0.3	x	x	x	x	x	x	x
COc1ccc(NC(=S)N2CCN(Cc3c(C)nn(C)c3C)CC2)cc1OC	-0.9	x	x	x	x	x	x	x
C[C@@H]1CN([C@H](C)CO)C(=O)c2cc(N(C)C)ccc2O[C@@H]1CN(C)Cc1ccc(C(=O)Nc2ccccc2N)cc1	x	x	-69.6	103.1*	89.8	81.3	73.9*	93.6*
